ChEMBL document CHEMBL1151755, “Crystal structure of the peroxisome proliferator-activated receptor gamma (PPARgamma) ligand binding domain complexed with a novel partial agonist: a new region of the hydrophobic pocket could be exploited for drug design” (J Med Chem, 2008)

Tests used:
[1] = biological target: T1, Peroxisome proliferator-activated receptor alpha (Homo sapiens, UniProt Q07869); experiment: Agonist activity at PPARalpha ligand binding domain expressed in human Hep G2 cells co-transfected with Gal4-DBD by luciferase reporter gene assay; assay type: cell-based, HepG2
T1 sequence (Q07869 whole entry): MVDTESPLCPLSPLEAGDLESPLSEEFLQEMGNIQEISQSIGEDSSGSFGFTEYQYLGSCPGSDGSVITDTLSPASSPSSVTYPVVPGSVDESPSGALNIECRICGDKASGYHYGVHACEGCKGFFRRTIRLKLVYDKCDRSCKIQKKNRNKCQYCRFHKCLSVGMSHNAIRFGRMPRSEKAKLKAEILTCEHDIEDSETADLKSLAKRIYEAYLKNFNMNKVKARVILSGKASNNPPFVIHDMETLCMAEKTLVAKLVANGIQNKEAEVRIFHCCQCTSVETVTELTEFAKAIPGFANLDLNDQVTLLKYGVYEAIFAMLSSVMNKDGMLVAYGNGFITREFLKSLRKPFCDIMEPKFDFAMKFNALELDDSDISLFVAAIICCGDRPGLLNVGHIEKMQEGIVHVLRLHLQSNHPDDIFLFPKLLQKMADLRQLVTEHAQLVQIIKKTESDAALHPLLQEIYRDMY
Procedure, shortened: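 Gal4-LBD fusion vector (50 ng) was co-transfected with pGal4UAS-luciferase (100 ng) and pCMVβ β-galactosidase normalizer (300 ng) into HepG2 cells by calcium phosphate for 4 h. Cells were washed, then given serum-free DMEM/F-12 with ligand or 0.1% ethanol vehicle for 20 h. Luciferase was normalized to β-galactosidase. EC50 came from concentration-response curves, mean ± SEM of 3–5 independent experiments in triplicate.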

[2] = biological target: T2, Peroxisome proliferator-activated receptor alpha (Homo sapiens) (UniProt Q07869); experiment: Agonist activity at PPARalpha ligand binding domain expressed in human Hep G2 cells co-transfected with Gal4-DBD by luciferase reporter gene assay relative to Wy 14,643; assay type: cell-based; conditions: HepG2
T2 sequence (whole entry): T1 sequence (Q07869 whole entry)
Procedure, shortened: (§1)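 HepG2 cells received the Gal4-receptor LBD construct (50 ng), pGal4UAS-luciferase (100 ng) and pCMVβ (300 ng) by calcium phosphate coprecipitation for 4 h. They were then treated in serum-free DMEM/F-12 with ligand or 0.1% ethanol for 20 h. Luciferase was normalized to β-galactosidase, and efficacy was expressed as percent of the Wy 14,643 maximum (100%). Values are mean ± SEM of 3–5 experiments in triplicate.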

[3] = biological target: T2, Peroxisome proliferator-activated receptor alpha (Homo sapiens); experiment: Agonist activity at human PPARalpha ligand binding domain expressed in human Hep G2 cells co-transfected with Gal4-DBD by luciferase reporter gene assay relative to Wy 14,643; assay type: cell-based; conditions: HepG2; procedure, shortened: as §1
[4] = biological target: T3, Peroxisome proliferator-activated receptor alpha (Mus musculus) (UniProt P23204); experiment: Agonist activity at mouse PPARalpha ligand binding domain expressed in human Hep G2 cells co-transfected with Gal4-DBD by luciferase reporter gene assay relative to Wy 14,643; assay type: cell-based; conditions: HepG2; procedure, shortened: as §1
T3 sequence (whole entry): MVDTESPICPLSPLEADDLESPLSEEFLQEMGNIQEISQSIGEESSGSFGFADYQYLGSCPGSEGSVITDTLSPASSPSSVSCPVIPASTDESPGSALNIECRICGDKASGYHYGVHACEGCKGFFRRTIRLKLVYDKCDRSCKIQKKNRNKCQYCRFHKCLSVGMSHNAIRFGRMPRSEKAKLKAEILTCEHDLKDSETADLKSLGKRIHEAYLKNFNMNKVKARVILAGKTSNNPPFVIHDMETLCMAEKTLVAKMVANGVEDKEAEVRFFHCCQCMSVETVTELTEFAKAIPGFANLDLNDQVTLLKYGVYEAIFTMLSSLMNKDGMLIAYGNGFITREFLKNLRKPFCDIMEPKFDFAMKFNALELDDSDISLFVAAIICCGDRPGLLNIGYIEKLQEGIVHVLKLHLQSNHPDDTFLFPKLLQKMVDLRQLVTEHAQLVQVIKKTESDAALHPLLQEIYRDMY

Work on `O=C(O)[C@H](Cc1ccccc1)Oc1ccc(CCc2ccccc2)cc1` yielded an EC50 [1] of 150 nM and an Efficacy [2] of 83%.

With `O=C(O)[C@H](Cc1ccccc1)Oc1ccc(Cc2ccccc2)cc1` the EC50 [1] was 11 nM and the Efficacy [2] was 107%.

`Cc1cccc(Nc2cc(Cl)nc(SCC(=O)O)n2)c1C` was tested, and the Efficacy [3] was 100% and the Efficacy [4] was 100%.
